Reference: ChEMBL document CHEMBL4007477, “Novel 2-phenyl-4,5,6,7-tetrahydro[b]benzothiophene analogues as selective COX-2 inhibitors: Design, synthesis, anti-inflammatory evaluation, and molecular docking studies” (Bioorg Med Chem Lett, 2017)

Key:
[1] = target: T1, COX1 (Prostaglandin G/H synthase 1) (Ovis aries, UniProt P05979); assay: Inhibition of ovine COX1 at 60 uM using arachidonic acid as substrate preincubated for 5 mins followed by substrate addition measured after 2 mins by ADHP probe-based fluorescence assay relative to control; conditions: sheep, ovine COX1 enzyme
T1 sequence (P05979 whole entry): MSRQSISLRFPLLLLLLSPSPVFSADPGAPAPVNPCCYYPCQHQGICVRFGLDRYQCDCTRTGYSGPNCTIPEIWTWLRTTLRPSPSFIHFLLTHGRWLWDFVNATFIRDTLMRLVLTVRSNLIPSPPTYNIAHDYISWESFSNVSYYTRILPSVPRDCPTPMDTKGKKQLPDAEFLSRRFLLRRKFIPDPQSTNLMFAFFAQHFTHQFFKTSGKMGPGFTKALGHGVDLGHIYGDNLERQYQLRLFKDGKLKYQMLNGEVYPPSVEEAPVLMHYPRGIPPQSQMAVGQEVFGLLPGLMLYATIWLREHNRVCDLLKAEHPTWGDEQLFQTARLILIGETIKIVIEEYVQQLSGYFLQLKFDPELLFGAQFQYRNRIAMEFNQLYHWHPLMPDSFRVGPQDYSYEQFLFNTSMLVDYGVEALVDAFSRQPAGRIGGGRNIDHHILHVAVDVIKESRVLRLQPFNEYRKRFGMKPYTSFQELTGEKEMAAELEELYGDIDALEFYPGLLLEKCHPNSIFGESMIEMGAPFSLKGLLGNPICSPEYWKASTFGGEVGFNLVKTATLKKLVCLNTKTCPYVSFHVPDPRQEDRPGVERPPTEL

[2] = target: T2, Prostaglandin G/H synthase 1 (Ovis aries, UniProt P05979); assay: Inhibition of ovine COX1 using arachidonic acid as substrate preincubated for 5 mins followed by substrate addition measured after 2 mins by ADHP probe-based fluorescence assay
T2 sequence (P05979 whole entry): T1 sequence (P05979 whole entry)

[3] = target: T3, Prostaglandin G/H synthase 2 (Homo sapiens, UniProt P35354); assay: Inhibition of human recombinant COX2 using arachidonic acid as substrate preincubated for 5 mins followed by substrate addition measured after 2 mins by ADHP probe-based fluorescence assay
T3 sequence (P35354 whole entry): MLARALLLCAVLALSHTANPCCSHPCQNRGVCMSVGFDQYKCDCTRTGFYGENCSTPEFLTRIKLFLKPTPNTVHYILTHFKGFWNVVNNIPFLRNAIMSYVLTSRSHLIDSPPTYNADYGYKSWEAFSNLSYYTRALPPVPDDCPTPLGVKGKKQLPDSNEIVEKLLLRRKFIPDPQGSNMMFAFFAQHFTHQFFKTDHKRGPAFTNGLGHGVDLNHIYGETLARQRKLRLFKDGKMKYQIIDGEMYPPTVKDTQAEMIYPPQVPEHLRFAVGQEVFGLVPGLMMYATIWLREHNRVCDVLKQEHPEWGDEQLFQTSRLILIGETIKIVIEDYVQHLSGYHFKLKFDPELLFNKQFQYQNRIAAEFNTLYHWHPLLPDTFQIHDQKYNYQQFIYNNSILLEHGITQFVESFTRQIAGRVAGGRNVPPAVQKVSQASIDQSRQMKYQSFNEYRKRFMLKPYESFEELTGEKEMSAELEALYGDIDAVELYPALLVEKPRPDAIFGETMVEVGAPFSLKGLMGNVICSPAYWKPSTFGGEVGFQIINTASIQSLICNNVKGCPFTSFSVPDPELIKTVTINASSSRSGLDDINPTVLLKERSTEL

[4] = Selectivity index, ratio of IC50 for ovine COX1 to IC50 for human recombinant COX2
Outline: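 Selectivity index computed as COX-1 IC₅₀ / COX-2 IC₅₀, using ovine COX-1 and human recombinant COX-2. Each IC₅₀ is a mean of two determinations.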

[5] = Cytotoxicity against mouse RAW264.7 cells assessed as cell viability at 80 uM after 24 hrs by MTT assay relative to control; format: cell-based; conditions: read-out: Activity
Outline: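 MTT viability in RAW 264.7 cells after 24 h exposure to 5, 10, 20, 40, 80 and 160 µM compound.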

Rattus norvegicus [6] = assay: Antiinflammatory activity in carrageenan-induced Wistar rat paw edema model assessed as rise in paw volume at 150 ug/kg administered 1 hr followed by carrageenan challenge measured at 30 mins by plethysmometer (reference value: 49.5%); format: functional
Rattus norvegicus [7] = assay: Antiinflammatory activity in carrageenan-induced Wistar rat paw edema model assessed as rise in paw volume at 150 ug/kg administered 1 hr followed by carrageenan challenge measured at 60 mins by plethysmometer (reference value: 52.8%); format: functional
Rattus norvegicus [8] = assay: Antiinflammatory activity in carrageenan-induced Wistar rat paw edema model assessed as rise in paw volume at 150 ug/kg administered 1 hr followed by carrageenan challenge measured at 180 mins by plethysmometer (reference value: 60.1%); format: functional
Rattus norvegicus [9] = assay: Antiinflammatory activity in carrageenan-induced Wistar rat paw edema model assessed as rise in paw volume at 150 ug/kg administered 1 hr followed by carrageenan challenge measured at 360 mins by plethysmometer (reference value: 49.3%); format: functional
[10] = target: T4, Prostaglandin G/H synthase 2 (Homo sapiens) (UniProt P35354); conditions: at 60 µM
T4 sequence (whole entry): T3 sequence (P35354 whole entry)

SMILES | inhibition at 2 min, 60 µM [1] [%] | IC50 [2] [µM] | IC50 [3] [µM] | Ratio IC50 [4] | viability at 24 h, 80 µM [5] [%] | Activity (Rattus norvegicus [6]) [%] | Activity (Rattus norvegicus [7]) [%] | Activity (Rattus norvegicus [8]) [%] | Activity (Rattus norvegicus [9]) [%] | inhibition [10] [%]
CC(=O)c1cccc(OC(=O)c2c(-c3ccccc3)sc3c2CCCC3)c1 | 73.5 | 29.6 | 0.31 | 92.7 | 64.5 | 28.9 | 30.8 | 30.5 | 30.3 | 93.5
NS(=O)(=O)c1ccc(OC(=O)c2c(-c3ccccc3)sc3c2CCCC3)cc1 | 69.3 | 37 | 0.67 | 54.7 | 83.7 | 21.4 | 21.6 | 21.1 | 31.3 | 89.4
O=C(Oc1ccc([N+](=O)[O-])cc1)c1c(-c2ccccc2)sc2c1CCCC2 | 19.3 | – | – | – | – | – | – | – | – | 16.5
O=C(Oc1ccccc1)c1c(-c2ccccc2)sc2c1CCCC2 | 47.1 | 61.2 | 0.33 | 184 | 50.8 | 10.6 | 30.2 | 27 | 37 | 97.6
O=C(Oc1ccc(Cl)cc1)c1c(-c2ccccc2)sc2c1CCCC2 | 72.4 | – | – | – | – | – | – | – | – | 36.8
Nc1ccc(OC(=O)c2c(-c3ccccc3)sc3c2CCCC3)cc1 | 88.3 | – | – | – | – | 29 | 33.1 | 44.9 | 39.9 | 32.3
CC(=O)Nc1ccc(OC(=O)c2c(-c3ccccc3)sc3c2CCCC3)cc1 | 36.8 | 68.8 | 1.4 | 48.8 | 41.3 | 10.6 | 30.2 | 27 | 37 | 75.7
O=Cc1ccc(OC(=O)c2c(-c3ccccc3)sc3c2CCCC3)cc1 | 11.6 | – | – | – | – | – | – | – | – | 10.7
COC(=O)c1ccc(OC(=O)c2c(-c3ccccc3)sc3c2CCCC3)cc1 | 68.9 | – | – | – | – | – | – | – | – | 56.5
CC(C)(C)c1ccc(OC(=O)c2c(-c3ccccc3)sc3c2CCCC3)cc1 | 8.1 | – | – | – | – | – | – | – | – | 3.1
O=C(Oc1ccc(Br)cc1)c1c(-c2ccccc2)sc2c1CCCC2 | 35.5 | – | – | – | – | – | – | – | – | 18.5
Cc1ccc(-c2cc(C(F)(F)F)nn2-c2ccc(S(N)(=O)=O)cc2)cc1 [CELECOXIB] | – | – | – | – | 33.9 | 5.8 | 16.2 | 19.7 | 26.6 | –
Cc1ccc(OC(=O)c2c(-c3ccccc3)sc3c2CCCC3)cc1 | 64 | – | – | – | – | – | – | – | – | 47.2
COc1ccc(OC(=O)c2c(-c3ccccc3)sc3c2CCCC3)cc1 | 10.7 | – | – | – | – | – | – | – | – | 41
N#Cc1ccc(OC(=O)c2c(-c3ccccc3)sc3c2CCCC3)cc1 | 76 | – | – | – | – | 13.6 | 22 | 21.4 | 28.5 | 83.7
COC(=O)Cc1ccc(OC(=O)c2c(-c3ccccc3)sc3c2CCCC3)cc1 | 7.81 | – | – | – | – | – | – | – | – | 15
CC(=O)c1ccc(OC(=O)c2c(-c3ccccc3)sc3c2CCCC3)cc1 | 10.3 | – | – | – | – | 24.7 | 37.1 | 55.2 | 54.2 | 8.04
NC(=O)Cc1ccc(OC(=O)c2c(-c3ccccc3)sc3c2CCCC3)cc1 | 1.43 | – | – | – | – | – | – | – | – | 38.3
